Measurements reported in PubChem BioAssay.
Activity calls are given as the source filed them.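 The calls were made as follows, unless noted: active = Her2 level under about 52% in both replicate screens, with viability over 70% of control (limit read from the data); inconclusive = Her2 under the limit in one screen only, or viability under 70%; inactive = Her2 level above the set limit.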

Key:
[1] = Her2 expression decrease, cell viability multiplex – SKBR3 breast tumor cells, AlphaScreen, ATP viability, primary screen (AID 461); conditions: SKBR3 Her2 protein level, 18-24 h, measured here: SKBR3 viability, ATP luminescence, at 10 µM;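 as to Her2 level: lower value means less Her2 protein in the cells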;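 as to viability: percent of carrier control wells set as 100% viability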
[2] = molecular target: Receptor tyrosine-protein kinase erbB-2 (Homo sapiens) (UniProt P04626); experiment: as above; conditions: 18-24 h, at 10 µM, stronger effect = lower value
[3] = reduced viability of SK-BR-3 breast cancer cells – cell-based, 24 h, human, pilot screen (AID 572;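 active = viability at or below 10% of carrier control in both of two separate runs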;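 also: compound exposure lasted between 18 and 24 h rather than exactly 24 h; 100% = carrier-treated control wells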); conditions: SK-BR-3 viability, CellTiter-Glo luminescence, at 10 µM, stronger effect = lower value
[4] = HUVEC growth inhibition – cell-based, human, primary screen (AID 575;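 active = viability at or below 30% in both replicate assays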;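 also: 100% = median of untreated cell wells with 0.1% DMSO on each plate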); conditions: HUVEC proliferation, CellTiter-Glo luminescence, 72 h; at 10 µM; stronger effect = lower value
In short: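 Test system: primary human umbilical vein endothelial cells. Quantity: 1250 cells/well. Compound: single 10 µM dose, 0.1% DMSO, from 5x medium stock. Timing: 72 h treatment at 37 °C. Detection: ATP-based CellTiter-Glo luminescent read. Benchmarks: vehicle and MePR control wells. Format: 384-well plates coated with collagen.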

[5] = H69AR cell proliferation blockers – human, duplicate replicates, primary screen (AID 580;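 active = viability at or under a set limit in both replicates, limit being median viability minus 3 SD, cut at about 48% in these data, passing the limit was not always enough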;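 also: 100% = mean luminescence of untreated wells and 0% = no signal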); conditions: H69AR lung tumor cells viability, ATP luminescence, 72 h; at 10 µM; stronger effect = lower value
[6] = MRP1 drug-resistance reversers in H69AR cells – cell-based, doxorubicin co-treatment, pilot screen (AID 601;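 active = viability loss from added drug above about 55%, and viability with drug at most 40%, in both replicates, limit read from the data, passing the limit was not always enough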); conditions: CellTiter-Glo, 72 h, at 10 µM; for differential viability (reversal): stronger effect = higher value
[7] = yeast transport mutant growth inhibition pilot in 384-well plates, post-Golgi transport modulator project (AID 636; in the data active = inhibition above about 31%); conditions: absorbance 615 nm, about 18 h, stronger effect = higher value
[8] = growth suppression of yeast trafficking mutant, preliminary HTS, modulators of trafficking downstream of Golgi apparatus project, 1536-format plate, OD 615 nm (AID 637; in the data active = inhibition above about 30%); conditions: yeast transport mutant growth, absorbance 615 nm, 18 h; stronger effect = higher value
[9] = H69AR cells + 2 uM doxorubicin, measured here: viability with 2 uM doxorubicin, stronger effect = lower value
[10] = H69AR cells, compound alone cytotoxicity

Receptor tyrosine-protein kinase erbB-2 (Homo sapiens), sequence (P04626 whole entry, looked up): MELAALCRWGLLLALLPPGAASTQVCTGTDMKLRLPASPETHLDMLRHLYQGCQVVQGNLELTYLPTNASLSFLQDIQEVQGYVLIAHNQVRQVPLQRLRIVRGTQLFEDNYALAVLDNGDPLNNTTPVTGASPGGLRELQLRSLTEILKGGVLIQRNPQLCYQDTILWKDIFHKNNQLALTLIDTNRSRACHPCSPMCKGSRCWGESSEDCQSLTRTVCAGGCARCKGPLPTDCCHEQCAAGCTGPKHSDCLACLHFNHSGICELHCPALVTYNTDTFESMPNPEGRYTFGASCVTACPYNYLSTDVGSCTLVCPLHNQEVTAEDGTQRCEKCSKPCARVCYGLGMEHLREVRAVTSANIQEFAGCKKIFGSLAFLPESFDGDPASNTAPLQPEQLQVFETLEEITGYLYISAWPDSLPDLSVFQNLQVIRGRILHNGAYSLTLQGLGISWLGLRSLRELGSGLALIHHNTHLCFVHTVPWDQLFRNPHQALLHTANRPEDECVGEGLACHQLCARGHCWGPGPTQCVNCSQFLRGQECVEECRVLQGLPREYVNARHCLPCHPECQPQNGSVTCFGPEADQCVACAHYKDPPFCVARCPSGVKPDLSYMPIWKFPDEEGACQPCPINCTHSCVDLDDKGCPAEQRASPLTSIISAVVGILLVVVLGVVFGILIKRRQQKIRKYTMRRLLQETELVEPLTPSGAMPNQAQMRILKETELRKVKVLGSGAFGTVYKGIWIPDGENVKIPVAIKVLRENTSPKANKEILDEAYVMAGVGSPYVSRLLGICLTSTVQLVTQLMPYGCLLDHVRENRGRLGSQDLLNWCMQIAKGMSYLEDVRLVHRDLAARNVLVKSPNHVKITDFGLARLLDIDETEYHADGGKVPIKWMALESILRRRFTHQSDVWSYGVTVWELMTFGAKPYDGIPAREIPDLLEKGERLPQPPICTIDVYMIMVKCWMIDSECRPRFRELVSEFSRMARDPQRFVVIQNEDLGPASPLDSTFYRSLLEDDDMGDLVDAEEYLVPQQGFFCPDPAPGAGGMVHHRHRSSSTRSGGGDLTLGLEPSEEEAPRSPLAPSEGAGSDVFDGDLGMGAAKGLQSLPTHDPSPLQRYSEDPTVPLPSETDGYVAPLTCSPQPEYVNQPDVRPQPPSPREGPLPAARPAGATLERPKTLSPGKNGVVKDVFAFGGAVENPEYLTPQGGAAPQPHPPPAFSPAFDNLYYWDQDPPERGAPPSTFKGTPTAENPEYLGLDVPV

Row | Compound | viability [1] [%] | Her2 level [2] | viability [3] | viability [4] | viability [5] | differential viability (reversal) ([6]; H69AR cells + 2 uM doxorubicin) | viability [6, 9] [%] | viability [6, 10] [%] | inhibition [7] | inhibition [8]
1 | CCn1c(COc2cccc3ccccc23)nnc1SCC(N)=O | 96 | 75% (inactive) | 96% (inactive) | 91% (inactive) | 91.1% (inactive) | 13% (inactive) | 78.2 | 91.1 | -4.21% (inactive) | 0.18% (inactive)
2 | Cc1ccccc1CSCC(=O)c1c(N)n(C)c(=O)n(C)c1=O | 86.5 | 86.5% (inactive) | 86.5% (inactive) | 106% (inactive) | 93.5% (inactive) | -2.12% (inactive) | 95.6 | 93.5 | -2.37% (inactive) | -2.22% (inactive)
3 | O=C1CCNc2cc3ccccc3cc21 | 73.5 | 84% (inactive) | 73.5% (inactive) | 61.7% (inactive) | 70.5% (inactive) | 0.425% (inactive) | 70 | 70.5 | -8.9% (inactive) | 1.27% (inactive)
4 | CCOC(=O)c1[nH]c2ccc(Br)cc2c1NC(=O)CNC | 93 | 99.5% (inactive) | 93% (inactive) | 101% (inactive) | 87.3% (inactive) | -0.115% (inactive) | 87.5 | 87.3 | -2.37% (inactive) | 8.85% (inactive)
5 | Cc1ccnc(NC(=O)CCC(=O)N(CC(=O)NC(C)(C)C)C2CCCC2)c1 | 108 | 99.5% (inactive) | 108% (inactive) | 92.7% (inactive) | 93.2% (inactive) | 0.62% (inactive) | 92.6 | 93.2 | -4.94% (inactive) | 5.56% (inactive)
6 | O=C(c1cc2cc(Cl)cc(Cl)c2oc1=O)N1CCOCC1 | 76 | 82.5% (inactive) | 76% (inactive) | 96% (inactive) | 88.4% (inactive) | 0.725% (inactive) | 87.7 | 88.4 | -6.35% (inactive) | 3.44% (inactive)
7 | O=C(CSc1nc2ccccc2n1CC(=O)N1CCCC1)Nc1nccs1 | 106 | 93% (inactive) | 106% (inactive) | 98.4% (inactive) | 95.3% (inactive) | 16.4% (inactive) | 78.9 | 95.3 | -0.92% (inactive) | -6.73% (inactive)
8 | CC1CCN(C(=O)Cn2c(=O)oc3ccccc32)CC1 | 86.5 | 108% (inactive) | 86.5% (inactive) | 95.1% (inactive) | 90.7% (inactive) | 6.24% (inactive) | 84.5 | 90.7 | 0.53% (inactive) | -6.55% (inactive)
9 | O=C(OCN1C(=O)c2ccccc2C1=O)c1ccc2c(=O)n3c(nc2c1)CCC3 | 109 | 85.5% (inactive) | 109% (inactive) | 112% (inactive) | 96.7% (inactive) | -0.565% (inactive) | 97.2 | 96.7 | -4.73% (inactive) | 14.8% (inactive)
10 | O=C(NCC1COCCO1)C1CCN(S(=O)(=O)c2ccccc2)CC1 (stereo not given) | 90 | 119% (inactive) | 90% (inactive) | 106% (inactive) | 109% (inactive) | 10.3% (inactive) | 99.2 | 109 | 1.2% (inactive) | -7.26% (inactive)
11 | Cc1nc(NC(=O)C2CC3CCCC(C2)C3=O)sc1C (stereo not given) | 99.5 | 99.5% (inactive) | 99.5% (inactive) | 95% (inactive) | 82.8% (inactive) | -2.88% (inactive) | 85.7 | 82.8 | 0.39% (inactive) | -6.39% (inactive)
12 | O=C(C1CCC1)N1CCc2cc(S(=O)(=O)Nc3ccc4c(c3)OCO4)ccc21 | 85.5 | 76% (inactive) | 85.5% (inactive) | 70.1% (inactive) | 91.6% (inactive) | 17.8% (inactive) | 73.8 | 91.6 | -6.27% (inactive) | -5.08% (inactive)
13 | CC1(C)NC(=O)N(CNc2cc(Cl)ccc2Cl)C1=O | 104 | 87.5% (inactive) | 104% (inactive) | 85.7% (inactive) | 96.4% (inactive) | 0.94% (inactive) | 95.5 | 96.4 | -3.55% (inactive) | -1.82% (inactive)
14 | CCOC(=O)C1=C(C)NC2=C(C(=O)CC(C)(C)C2)C1c1ccc(N(C)C)cc1 (stereo not given) | 93 | 116% (inactive) | 93% (inactive) | 87% (inactive) | 94.3% (inactive) | -2.37% (inactive) | 96.6 | 94.3 | 1.3% (inactive) | -5.9% (inactive)
15 | CCCCn1c(SCC(=O)c2ccc3c(c2)OCCO3)nnc1-c1ccco1 | 94.5 | 104% (inactive) | 94.5% (inactive) | 81.8% (inactive) | 95% (inactive) | 1.53% (inactive) | 93.4 | 95 | 1.73% (inactive) | 16.1% (inactive)
16 | Cn1c(CCNC(=O)c2ccco2)nc2cc(NC(=O)C3CCCCC3)ccc21 | 101 | 114% (inactive) | 101% (inactive) | 78.3% (inactive) | 84.5% (inactive) | 2.02% (inactive) | 82.5 | 84.5 | -8.49% (inactive) | -1.59% (inactive)
17 | Cc1cc(NC(=O)COC(=O)c2cccc(S(=O)(=O)N3CCOCC3)c2)no1 | 112 | 88% (inactive) | 112% (inactive) | 92.4% (inactive) | 91.1% (inactive) | 6.37% (inactive) | 84.8 | 91.1 | -5% (inactive) | 1.9% (inactive)
18 | Cc1ccccc1-c1nc(CN2CCC(C(=O)NCCCN3CCOCC3)CC2)c(C)o1 | 86.5 | 107% (inactive) | 86.5% (inactive) | 74% (inactive) | 97.2% (inactive) | 5.29% (inactive) | 91.9 | 97.2 | 1.58% (inactive) | -4.29% (inactive)
19 | Cn1c(SCC(=O)N2CCOCC2)nnc1-c1cccc(NC(=O)c2ccccc2F)c1 | 102 | 82.5% (inactive) | 102% (inactive) | 94% (inactive) | 91.5% (inactive) | 11.4% (inactive) | 80.1 | 91.5 | -0.92% (inactive) | 3.06% (inactive)
20 | O=C(O)CCCC(=O)Nc1ccc(Br)cc1C(=O)O | 95.5 | 90% (inactive) | 95.5% (inactive) | 93.8% (inactive) | 96.8% (inactive) | 14.4% (inactive) | 82.4 | 96.8 | -0.53% (inactive) | -0.16% (inactive)
21 | C(=N\n1cnnc1)/c1cccnc1 | 87.5 | 107% (inactive) | 87.5% (inactive) | 105% (inactive) | 98.6% (inactive) | 9.86% (inactive) | 88.8 | 98.6 | 4.34% (inactive) | 0.36% (inactive)
22 | N#Cc1c(N)n(CCNC(=O)c2cccs2)c2nc3ccccc3nc12 | 82.5 | 84.5% (inactive) | 82.5% (inactive) | 97.9% (inactive) | 90.9% (inactive) | -7.67% (inactive) | 98.5 | 90.9 | -5.6% (inactive) | -0.16% (inactive)
23 | CC(=O)C1=C(C)NC(C)=C(C(C)=O)C1c1cccs1 | 99 | 86% (inactive) | 99% (inactive) | 84.8% (inactive) | 87% (inactive) | 5.3% (inactive) | 81.7 | 87 | -2.08% (inactive) | -4% (inactive)
24 | Cc1onc(-c2c(Cl)cccc2Cl)c1C(N)=O | 103 | 116% (inactive) | 103% (inactive) | 100% (inactive) | 106% (inactive) | 13.6% (inactive) | 92.5 | 106 | -2.03% (inactive) | -5.08% (inactive)
25 | O=C(CSc1nc2ccccc2o1)Nc1ccccc1 | 107 | 124% (inactive) | 107% (inactive) | 105% (inactive) | 79% (inactive) | -11.4% (inactive) | 90.4 | 79 | -0.9% (inactive) | -4.83% (inactive)
26 | CN(Cc1ccco1)C(=O)Cn1c(=O)oc2cc(S(=O)(=O)NCc3ccccc3)ccc21 | 92 | 85.5% (inactive) | 92% (inactive) | 96.4% (inactive) | 89.8% (inactive) | -3.67% (inactive) | 93.4 | 89.8 | -2.67% (inactive) | 1.8% (inactive)
27 | Cc1cc(-c2ccccc2)c(C#N)c(N)n1 | 114 | 91% (inactive) | 114% (inactive) | 81.9% (inactive) | 99.3% (inactive) | 6.5% (inactive) | 92.8 | 99.3 | -2.3% (inactive) | -0.98% (inactive)
28 | O=C(NCCN1CCOCC1)C1CC(=O)N(c2ccc(F)c(Cl)c2)C1 (stereo not given) | 124 | 111% (inactive) | 124% (inactive) | 100% (inactive) | 98.2% (inactive) | 3.27% (inactive) | 94.9 | 98.2 | -1.18% (inactive) | -4.03% (inactive)
29 | COc1cccc(NC(=O)N[C@@H](Cc2ccccc2)C(=O)O)c1 | 94 | 91.5% (inactive) | 94% (inactive) | 93.8% (inactive) | 114% (inactive) | 19.6% (inactive) | 94.5 | 114 | -4.46% (inactive) | 2.06% (inactive)
30 | O=C(CCN1C(=O)C2C3C=CC(C3)C2C1=O)Nc1c(F)cc(F)cc1Br (stereo not given) | 99.5 | 91.5% (inactive) | 99.5% (inactive) | 90.2% (inactive) | 103% (inactive) | 20.3% (inactive) | 82.6 | 103 | 1.08% (inactive) | -4.13% (inactive)
